Target: Protein-tyrosine kinase 6 (Homo sapiens) (UniProt Q13882)
Assay: Inhibition of BRK (unknown origin) at 1 uM relative to control; values are per cent of control
Details: not given

Protein-tyrosine kinase 6 (Homo sapiens), sequence (Q13882 whole entry, looked up): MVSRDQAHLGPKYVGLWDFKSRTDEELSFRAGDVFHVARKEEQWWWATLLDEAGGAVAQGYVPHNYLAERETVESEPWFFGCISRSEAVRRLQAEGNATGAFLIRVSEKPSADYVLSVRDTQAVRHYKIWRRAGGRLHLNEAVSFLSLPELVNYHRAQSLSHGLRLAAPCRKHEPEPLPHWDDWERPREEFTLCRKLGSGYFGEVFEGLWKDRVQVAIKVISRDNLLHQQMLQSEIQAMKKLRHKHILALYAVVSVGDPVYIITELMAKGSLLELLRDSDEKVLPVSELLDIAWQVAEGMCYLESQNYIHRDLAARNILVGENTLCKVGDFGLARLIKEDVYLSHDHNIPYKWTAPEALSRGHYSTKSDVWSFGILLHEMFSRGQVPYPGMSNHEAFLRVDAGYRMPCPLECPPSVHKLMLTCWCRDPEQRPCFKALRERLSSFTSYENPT

residual activity [%]	Structure (SMILES)
80	COc1ccc(-c2nc(-c3ccnc(N)n3)sc2C(N)=O)c(Cl)c1
94	CCOC(=O)c1sc(-c2ccncc2)nc1O

Structure (SMILES)	residual activity [%]
NC(=O)c1sc(-c2ccnc(N)n2)nc1-c1ccc(Cl)cc1Cl	68

Target: Tyrosine-protein kinase ABL1 (Homo sapiens) (UniProt P00519)
Assay: Inhibition of phosphorylated ABL1 (unknown origin) at 1 uM relative to control; values are per cent of control
Details: not given

Tyrosine-protein kinase ABL1 (Homo sapiens), sequence (P00519 whole entry): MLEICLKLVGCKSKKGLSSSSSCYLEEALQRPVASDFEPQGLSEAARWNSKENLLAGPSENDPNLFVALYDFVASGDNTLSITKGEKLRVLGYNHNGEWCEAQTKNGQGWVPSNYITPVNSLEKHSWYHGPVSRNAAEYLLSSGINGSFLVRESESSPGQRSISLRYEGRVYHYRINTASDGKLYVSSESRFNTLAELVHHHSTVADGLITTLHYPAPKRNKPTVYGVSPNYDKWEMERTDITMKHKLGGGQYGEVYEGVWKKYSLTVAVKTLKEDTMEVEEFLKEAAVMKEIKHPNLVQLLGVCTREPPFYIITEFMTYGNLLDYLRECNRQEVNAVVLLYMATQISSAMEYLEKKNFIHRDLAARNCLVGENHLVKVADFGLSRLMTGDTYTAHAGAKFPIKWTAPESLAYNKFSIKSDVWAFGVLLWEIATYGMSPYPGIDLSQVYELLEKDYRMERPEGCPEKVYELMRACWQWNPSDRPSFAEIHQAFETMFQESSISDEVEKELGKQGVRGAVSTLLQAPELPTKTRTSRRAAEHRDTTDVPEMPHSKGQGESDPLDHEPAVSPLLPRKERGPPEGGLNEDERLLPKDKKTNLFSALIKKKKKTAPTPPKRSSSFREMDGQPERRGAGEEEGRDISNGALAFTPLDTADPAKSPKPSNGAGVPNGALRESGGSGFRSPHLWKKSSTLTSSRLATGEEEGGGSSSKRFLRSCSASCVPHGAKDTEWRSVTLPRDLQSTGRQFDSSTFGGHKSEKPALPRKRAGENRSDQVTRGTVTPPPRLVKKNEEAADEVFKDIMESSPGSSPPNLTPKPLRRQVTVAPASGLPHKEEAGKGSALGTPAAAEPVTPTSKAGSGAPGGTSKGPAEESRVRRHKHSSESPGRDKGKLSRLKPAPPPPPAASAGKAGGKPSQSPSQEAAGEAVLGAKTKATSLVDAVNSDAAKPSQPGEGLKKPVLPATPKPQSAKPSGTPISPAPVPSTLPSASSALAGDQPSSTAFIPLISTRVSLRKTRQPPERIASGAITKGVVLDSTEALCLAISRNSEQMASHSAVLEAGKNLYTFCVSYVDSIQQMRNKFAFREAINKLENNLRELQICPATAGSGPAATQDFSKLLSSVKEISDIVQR

residual activity [%]	Structure (SMILES)
90	COc1ccc(-c2nc(-c3ccnc(N)n3)sc2C(N)=O)c(Cl)c1
100	CCOC(=O)c1sc(-c2ccncc2)nc1O

Structure (SMILES)	residual activity [%]
NC(=O)c1sc(-c2ccnc(N)n2)nc1-c1ccc(Cl)cc1Cl	100

Target: Tyrosine-protein kinase JAK2 (Homo sapiens) (UniProt O60674)
Assay: Inhibition of JH1 catalytic domain of JAK2 (unknown origin) at 1 uM relative to control; values are per cent of control
Details: not given

Tyrosine-protein kinase JAK2 (Homo sapiens), sequence (O60674 whole entry, the tested form may be a part): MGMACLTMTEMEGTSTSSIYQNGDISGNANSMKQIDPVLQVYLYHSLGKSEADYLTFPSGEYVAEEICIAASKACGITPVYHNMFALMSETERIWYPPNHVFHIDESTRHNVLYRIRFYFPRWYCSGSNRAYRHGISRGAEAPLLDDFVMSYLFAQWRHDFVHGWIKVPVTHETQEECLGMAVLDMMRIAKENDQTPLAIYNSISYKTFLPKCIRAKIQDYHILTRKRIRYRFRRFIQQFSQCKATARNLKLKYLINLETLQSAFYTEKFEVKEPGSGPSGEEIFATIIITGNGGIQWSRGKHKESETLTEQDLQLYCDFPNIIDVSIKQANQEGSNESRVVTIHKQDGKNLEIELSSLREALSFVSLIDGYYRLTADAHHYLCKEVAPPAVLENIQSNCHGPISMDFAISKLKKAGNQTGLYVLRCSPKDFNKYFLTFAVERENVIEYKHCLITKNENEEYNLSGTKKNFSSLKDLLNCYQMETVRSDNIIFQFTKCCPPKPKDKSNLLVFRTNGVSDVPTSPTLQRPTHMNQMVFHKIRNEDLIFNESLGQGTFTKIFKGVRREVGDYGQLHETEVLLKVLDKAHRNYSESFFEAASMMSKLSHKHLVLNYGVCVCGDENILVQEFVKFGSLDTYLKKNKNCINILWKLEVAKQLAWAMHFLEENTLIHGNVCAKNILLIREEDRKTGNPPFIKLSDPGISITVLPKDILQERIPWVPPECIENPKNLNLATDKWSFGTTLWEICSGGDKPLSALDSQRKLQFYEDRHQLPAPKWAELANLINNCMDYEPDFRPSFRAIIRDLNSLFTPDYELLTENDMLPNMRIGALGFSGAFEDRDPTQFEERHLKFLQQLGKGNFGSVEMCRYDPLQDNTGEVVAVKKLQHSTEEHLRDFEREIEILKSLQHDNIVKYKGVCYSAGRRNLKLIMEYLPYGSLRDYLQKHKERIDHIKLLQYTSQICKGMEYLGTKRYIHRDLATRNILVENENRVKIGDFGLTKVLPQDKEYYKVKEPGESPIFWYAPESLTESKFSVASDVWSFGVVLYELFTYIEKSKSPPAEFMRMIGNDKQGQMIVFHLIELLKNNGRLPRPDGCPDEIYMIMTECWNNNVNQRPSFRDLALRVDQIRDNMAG

residual activity [%]	Structure (SMILES)
100	COc1ccc(-c2nc(-c3ccnc(N)n3)sc2C(N)=O)c(Cl)c1
100	CCOC(=O)c1sc(-c2ccncc2)nc1O

Structure (SMILES)	residual activity [%]
NC(=O)c1sc(-c2ccnc(N)n2)nc1-c1ccc(Cl)cc1Cl	100

Target: T1, Serine/threonine-protein kinase TAO2 (Homo sapiens) (UniProt Q9UL54)
T1 sequence (whole entry): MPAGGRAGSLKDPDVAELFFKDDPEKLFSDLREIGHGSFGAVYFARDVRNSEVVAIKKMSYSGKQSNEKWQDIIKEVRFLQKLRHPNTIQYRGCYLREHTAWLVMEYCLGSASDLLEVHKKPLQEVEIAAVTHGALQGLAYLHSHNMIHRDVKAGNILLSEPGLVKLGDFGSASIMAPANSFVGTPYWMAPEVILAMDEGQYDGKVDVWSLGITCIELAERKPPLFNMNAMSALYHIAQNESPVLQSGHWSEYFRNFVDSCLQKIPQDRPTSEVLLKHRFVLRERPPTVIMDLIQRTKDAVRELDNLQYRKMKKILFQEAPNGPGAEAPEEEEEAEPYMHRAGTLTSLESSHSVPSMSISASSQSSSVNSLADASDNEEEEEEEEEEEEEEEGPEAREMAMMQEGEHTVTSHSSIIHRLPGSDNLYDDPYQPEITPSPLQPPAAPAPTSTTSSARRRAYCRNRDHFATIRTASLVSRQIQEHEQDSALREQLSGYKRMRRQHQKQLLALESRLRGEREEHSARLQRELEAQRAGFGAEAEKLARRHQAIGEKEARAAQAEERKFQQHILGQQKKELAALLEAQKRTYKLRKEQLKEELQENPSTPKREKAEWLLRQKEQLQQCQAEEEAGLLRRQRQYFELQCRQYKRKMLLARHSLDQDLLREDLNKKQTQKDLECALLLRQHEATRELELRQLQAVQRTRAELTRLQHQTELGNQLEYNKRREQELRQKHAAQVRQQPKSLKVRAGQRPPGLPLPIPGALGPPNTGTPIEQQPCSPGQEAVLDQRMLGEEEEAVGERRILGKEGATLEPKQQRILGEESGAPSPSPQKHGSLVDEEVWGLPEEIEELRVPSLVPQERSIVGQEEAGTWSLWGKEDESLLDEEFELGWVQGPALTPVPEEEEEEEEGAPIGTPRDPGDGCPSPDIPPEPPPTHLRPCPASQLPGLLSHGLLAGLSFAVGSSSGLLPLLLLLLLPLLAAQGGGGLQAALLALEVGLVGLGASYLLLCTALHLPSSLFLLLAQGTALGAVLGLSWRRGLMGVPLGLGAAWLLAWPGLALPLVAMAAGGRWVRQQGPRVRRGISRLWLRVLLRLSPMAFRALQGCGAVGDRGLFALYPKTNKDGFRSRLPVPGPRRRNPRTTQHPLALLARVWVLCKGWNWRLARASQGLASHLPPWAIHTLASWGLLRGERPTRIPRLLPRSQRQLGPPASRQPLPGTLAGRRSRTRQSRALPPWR
Assay: Inhibition of TAOK2 (unknown origin) at 1 uM relative to control
Details: values are per cent of control
In short: (§1)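 KinomeSCAN competitive binding panel of 100 kinases; compounds tested at 1 µM in duplicate; read-out is percent […] control.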

residual binding, % of control [%]	Structure (SMILES)
25	COc1ccc(-c2nc(-c3ccnc(N)n3)sc2C(N)=O)c(Cl)c1
100	CCOC(=O)c1sc(-c2ccncc2)nc1O

Structure (SMILES)	residual binding, % of control [%]
NC(=O)c1sc(-c2ccnc(N)n2)nc1-c1ccc(Cl)cc1Cl	55

Target: T2, Myotonin-protein kinase (Homo sapiens) (UniProt Q09013)
T2 sequence (whole entry): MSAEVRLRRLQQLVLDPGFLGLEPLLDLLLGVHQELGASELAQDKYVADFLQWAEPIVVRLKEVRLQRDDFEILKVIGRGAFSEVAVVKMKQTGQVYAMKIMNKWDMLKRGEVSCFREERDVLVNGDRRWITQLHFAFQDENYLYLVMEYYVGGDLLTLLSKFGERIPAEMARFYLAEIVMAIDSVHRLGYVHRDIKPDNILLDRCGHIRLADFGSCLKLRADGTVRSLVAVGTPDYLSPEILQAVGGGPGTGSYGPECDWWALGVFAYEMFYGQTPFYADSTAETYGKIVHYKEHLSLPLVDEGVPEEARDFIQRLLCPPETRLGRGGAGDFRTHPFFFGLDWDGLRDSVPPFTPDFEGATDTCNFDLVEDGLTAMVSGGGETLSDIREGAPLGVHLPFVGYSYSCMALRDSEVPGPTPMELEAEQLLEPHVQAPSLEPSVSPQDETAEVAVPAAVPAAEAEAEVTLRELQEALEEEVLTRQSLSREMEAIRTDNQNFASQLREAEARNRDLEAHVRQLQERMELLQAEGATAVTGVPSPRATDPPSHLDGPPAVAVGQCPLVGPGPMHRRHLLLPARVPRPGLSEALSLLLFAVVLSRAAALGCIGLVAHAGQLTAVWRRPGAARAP
Assay: Inhibition of DMPK (unknown origin) at 1 uM relative to control; values are per cent of control
Details: not given

residual activity [%]	Structure (SMILES)
50	COc1ccc(-c2nc(-c3ccnc(N)n3)sc2C(N)=O)c(Cl)c1
88	CCOC(=O)c1sc(-c2ccncc2)nc1O

Structure (SMILES)	residual activity [%]
NC(=O)c1sc(-c2ccnc(N)n2)nc1-c1ccc(Cl)cc1Cl	100

Target: Platelet-derived growth factor receptor beta (Homo sapiens) (UniProt P09619)
Assay: Inhibition of PDGFRB (unknown origin) at 1 uM relative to control
Details: values are per cent of control
In short: as §1

Platelet-derived growth factor receptor beta (Homo sapiens), sequence (P09619 whole entry): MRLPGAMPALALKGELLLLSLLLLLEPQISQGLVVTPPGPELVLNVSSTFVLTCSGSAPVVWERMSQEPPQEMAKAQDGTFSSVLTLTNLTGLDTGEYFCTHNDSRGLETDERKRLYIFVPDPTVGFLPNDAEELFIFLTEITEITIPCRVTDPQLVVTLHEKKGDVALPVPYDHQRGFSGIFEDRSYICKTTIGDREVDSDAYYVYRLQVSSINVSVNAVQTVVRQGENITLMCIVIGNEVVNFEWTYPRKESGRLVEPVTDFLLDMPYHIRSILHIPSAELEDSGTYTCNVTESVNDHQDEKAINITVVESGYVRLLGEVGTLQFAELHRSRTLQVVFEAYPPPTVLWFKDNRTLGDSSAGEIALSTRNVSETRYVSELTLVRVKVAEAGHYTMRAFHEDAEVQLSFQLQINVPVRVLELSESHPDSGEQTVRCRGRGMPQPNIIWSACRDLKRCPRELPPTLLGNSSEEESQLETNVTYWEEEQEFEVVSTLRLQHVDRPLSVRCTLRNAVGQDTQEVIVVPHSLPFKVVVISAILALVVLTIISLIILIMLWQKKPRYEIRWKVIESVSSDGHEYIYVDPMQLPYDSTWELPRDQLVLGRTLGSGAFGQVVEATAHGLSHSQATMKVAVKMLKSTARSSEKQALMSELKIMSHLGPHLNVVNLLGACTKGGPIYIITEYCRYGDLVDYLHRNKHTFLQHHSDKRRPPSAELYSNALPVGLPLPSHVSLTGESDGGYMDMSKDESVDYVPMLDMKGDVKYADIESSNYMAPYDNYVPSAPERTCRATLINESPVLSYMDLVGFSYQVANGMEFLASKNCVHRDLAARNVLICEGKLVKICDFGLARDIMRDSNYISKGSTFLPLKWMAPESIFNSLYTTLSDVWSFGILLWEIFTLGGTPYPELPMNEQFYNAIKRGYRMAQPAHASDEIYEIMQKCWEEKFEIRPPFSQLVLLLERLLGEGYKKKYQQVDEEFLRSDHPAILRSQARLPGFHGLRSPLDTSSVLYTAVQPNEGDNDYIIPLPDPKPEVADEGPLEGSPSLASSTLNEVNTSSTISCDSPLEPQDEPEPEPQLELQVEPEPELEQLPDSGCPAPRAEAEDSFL

residual binding, % of control [%]	Structure (SMILES)
62	COc1ccc(-c2nc(-c3ccnc(N)n3)sc2C(N)=O)c(Cl)c1
89	CCOC(=O)c1sc(-c2ccncc2)nc1O

Structure (SMILES)	residual binding, % of control [%]
NC(=O)c1sc(-c2ccnc(N)n2)nc1-c1ccc(Cl)cc1Cl	52

Target: T3, Serine/threonine-protein kinase Chk1 (Homo sapiens) (UniProt O14757)
T3 sequence (whole entry): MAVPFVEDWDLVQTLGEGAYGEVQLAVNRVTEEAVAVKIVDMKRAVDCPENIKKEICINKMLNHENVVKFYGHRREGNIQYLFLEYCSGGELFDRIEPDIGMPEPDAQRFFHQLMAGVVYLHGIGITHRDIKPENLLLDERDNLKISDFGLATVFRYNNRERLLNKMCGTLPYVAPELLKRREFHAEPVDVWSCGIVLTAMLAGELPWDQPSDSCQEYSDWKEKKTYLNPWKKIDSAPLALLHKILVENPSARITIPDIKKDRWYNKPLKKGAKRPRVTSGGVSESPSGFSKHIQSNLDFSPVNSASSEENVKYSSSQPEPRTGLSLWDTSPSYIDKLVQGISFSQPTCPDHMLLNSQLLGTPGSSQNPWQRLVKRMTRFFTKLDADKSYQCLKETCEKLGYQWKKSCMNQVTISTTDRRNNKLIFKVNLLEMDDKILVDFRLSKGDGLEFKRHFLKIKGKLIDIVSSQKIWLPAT
Assay: Inhibition of CHEK1 (unknown origin) at 1 uM relative to control; values are per cent of control
Details: not given

residual activity [%]	Structure (SMILES)
78	COc1ccc(-c2nc(-c3ccnc(N)n3)sc2C(N)=O)c(Cl)c1
100	CCOC(=O)c1sc(-c2ccncc2)nc1O

Structure (SMILES)	residual activity [%]
NC(=O)c1sc(-c2ccnc(N)n2)nc1-c1ccc(Cl)cc1Cl	100

Target: Serine/threonine-protein kinase B-raf (Homo sapiens) (UniProt P15056)
Assay: Inhibition of BRAF (unknown origin) at 1 uM relative to control; values are per cent of control
Details: not given

Serine/threonine-protein kinase B-raf (Homo sapiens), sequence (P15056 whole entry): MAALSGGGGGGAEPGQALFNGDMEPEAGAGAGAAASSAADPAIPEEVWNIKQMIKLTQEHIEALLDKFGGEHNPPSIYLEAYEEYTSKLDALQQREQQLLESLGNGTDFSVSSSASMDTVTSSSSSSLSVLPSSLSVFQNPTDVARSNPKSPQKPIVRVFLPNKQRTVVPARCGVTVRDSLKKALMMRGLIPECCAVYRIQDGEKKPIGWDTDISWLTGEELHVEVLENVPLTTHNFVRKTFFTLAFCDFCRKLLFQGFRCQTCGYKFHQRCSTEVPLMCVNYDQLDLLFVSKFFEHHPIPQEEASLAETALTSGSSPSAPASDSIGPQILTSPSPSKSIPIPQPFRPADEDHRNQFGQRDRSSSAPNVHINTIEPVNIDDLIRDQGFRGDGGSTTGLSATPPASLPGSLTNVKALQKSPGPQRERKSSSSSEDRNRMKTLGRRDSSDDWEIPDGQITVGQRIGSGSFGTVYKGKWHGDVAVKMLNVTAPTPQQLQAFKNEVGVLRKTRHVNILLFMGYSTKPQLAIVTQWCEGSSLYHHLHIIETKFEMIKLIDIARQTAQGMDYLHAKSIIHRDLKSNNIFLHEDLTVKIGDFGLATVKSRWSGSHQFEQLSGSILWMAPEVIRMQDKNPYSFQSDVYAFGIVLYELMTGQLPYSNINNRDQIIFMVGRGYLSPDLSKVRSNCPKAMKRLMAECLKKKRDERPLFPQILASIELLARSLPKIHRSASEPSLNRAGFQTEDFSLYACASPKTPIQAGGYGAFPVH

residual activity [%]	Structure (SMILES)
100	COc1ccc(-c2nc(-c3ccnc(N)n3)sc2C(N)=O)c(Cl)c1
100	CCOC(=O)c1sc(-c2ccncc2)nc1O

Structure (SMILES)	residual activity [%]
NC(=O)c1sc(-c2ccnc(N)n2)nc1-c1ccc(Cl)cc1Cl	80

Source: ChEMBL document CHEMBL3259739, “Synthesis and structure-activity relationship of trisubstituted thiazoles as Cdc7 kinase inhibitors” (Eur J Med Chem, 2014)
